ChEMBL document CHEMBL2150974 (J Med Chem, 2012)
pIC50: −log10 of the molar value. Calls of active or inactive are those of the source. The rule behind the calls is not given here.

Assays:
[1] = biological target: T1, Mitogen-activated protein kinase 14 (Homo sapiens, UniProt Q16539); assay: Inhibition of p38alpha at 10 uM by immunosorbent based kinase assay
[2] = biological target: RAC-alpha serine/threonine-protein kinase (Homo sapiens) (UniProt P31749); assay: Inhibition of AKT1 at 10 uM
[3] = biological target: T2, Serine/threonine-protein kinase PLK4 (Homo sapiens) (UniProt O00444); assay: Inhibition of SAK at 10 uM
T2 sequence (whole entry): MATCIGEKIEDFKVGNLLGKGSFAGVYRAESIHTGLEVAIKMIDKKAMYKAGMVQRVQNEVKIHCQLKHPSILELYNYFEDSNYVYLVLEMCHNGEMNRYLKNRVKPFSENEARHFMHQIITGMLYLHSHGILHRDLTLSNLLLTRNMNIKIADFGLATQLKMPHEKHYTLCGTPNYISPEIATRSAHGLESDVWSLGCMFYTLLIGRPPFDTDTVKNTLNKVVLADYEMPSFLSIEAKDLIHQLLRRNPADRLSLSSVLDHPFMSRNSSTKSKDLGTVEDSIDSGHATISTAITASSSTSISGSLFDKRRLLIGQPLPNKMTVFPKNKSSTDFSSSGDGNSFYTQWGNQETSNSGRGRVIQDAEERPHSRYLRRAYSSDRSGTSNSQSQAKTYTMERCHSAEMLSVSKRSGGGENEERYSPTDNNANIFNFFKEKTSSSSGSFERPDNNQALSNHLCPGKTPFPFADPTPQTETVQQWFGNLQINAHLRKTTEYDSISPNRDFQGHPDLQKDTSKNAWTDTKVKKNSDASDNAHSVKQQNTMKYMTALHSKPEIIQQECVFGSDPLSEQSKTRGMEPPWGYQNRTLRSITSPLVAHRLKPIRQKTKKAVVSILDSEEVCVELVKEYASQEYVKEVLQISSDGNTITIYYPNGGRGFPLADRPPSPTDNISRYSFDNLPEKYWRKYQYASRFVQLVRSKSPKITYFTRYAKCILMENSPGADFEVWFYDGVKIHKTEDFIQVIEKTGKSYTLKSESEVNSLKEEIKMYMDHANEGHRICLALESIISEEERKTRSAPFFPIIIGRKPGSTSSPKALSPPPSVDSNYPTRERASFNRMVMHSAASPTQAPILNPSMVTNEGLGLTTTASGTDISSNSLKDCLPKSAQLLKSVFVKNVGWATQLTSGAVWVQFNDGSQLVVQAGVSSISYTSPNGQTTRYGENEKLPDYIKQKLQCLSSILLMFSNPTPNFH

[4] = biological target: T3, NUAK family SNF1-like kinase 1 (Homo sapiens) (UniProt O60285); assay: Inhibition of ARK5 at 10 uM
T3 sequence (whole entry): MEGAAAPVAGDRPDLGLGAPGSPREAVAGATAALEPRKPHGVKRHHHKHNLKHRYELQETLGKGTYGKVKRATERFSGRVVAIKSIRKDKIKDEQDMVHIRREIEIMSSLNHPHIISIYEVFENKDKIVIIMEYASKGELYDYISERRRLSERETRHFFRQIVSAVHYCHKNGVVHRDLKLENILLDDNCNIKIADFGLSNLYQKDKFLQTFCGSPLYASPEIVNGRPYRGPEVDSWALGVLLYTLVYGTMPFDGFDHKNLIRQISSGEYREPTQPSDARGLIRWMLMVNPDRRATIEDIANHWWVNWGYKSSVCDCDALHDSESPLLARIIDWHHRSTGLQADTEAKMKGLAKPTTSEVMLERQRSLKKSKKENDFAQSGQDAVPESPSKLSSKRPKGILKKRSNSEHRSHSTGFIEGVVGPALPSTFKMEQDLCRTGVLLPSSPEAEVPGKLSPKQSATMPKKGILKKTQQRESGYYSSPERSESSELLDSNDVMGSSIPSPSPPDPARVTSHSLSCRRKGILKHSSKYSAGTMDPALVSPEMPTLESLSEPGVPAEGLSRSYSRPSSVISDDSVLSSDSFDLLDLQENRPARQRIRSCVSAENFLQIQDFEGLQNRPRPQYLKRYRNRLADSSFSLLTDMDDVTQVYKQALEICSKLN

[5] = biological target: BDNF/NT-3 growth factors receptor (Homo sapiens) (UniProt Q16620); assay: Inhibition of TRKB at 10 uM
Chain of BDNF/NT-3 growth factors receptor (Homo sapiens) (Q16620 32-822 limits assumed): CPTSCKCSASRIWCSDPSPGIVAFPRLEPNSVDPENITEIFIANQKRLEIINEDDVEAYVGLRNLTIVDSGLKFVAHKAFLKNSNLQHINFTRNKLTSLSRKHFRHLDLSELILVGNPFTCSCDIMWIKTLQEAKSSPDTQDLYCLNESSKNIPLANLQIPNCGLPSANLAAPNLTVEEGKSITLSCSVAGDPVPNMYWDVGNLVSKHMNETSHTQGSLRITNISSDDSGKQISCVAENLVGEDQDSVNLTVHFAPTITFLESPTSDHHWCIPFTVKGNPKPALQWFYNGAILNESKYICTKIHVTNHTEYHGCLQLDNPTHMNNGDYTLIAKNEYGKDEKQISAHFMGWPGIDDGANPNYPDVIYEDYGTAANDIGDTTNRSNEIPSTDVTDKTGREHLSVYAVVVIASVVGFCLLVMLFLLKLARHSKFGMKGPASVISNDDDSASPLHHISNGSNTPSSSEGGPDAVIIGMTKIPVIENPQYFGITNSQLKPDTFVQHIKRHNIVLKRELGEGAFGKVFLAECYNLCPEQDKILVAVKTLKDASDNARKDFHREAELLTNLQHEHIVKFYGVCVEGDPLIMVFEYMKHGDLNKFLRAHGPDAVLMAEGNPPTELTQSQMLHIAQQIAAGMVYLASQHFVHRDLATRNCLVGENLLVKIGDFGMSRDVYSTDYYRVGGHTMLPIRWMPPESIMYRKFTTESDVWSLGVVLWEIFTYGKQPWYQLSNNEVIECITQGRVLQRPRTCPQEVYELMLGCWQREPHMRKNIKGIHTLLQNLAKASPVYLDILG

[6] = biological target: Aurora kinase B (Homo sapiens) (UniProt Q96GD4); assay: Inhibition of AuroraB at 10 uM
Chain of Aurora kinase B (Homo sapiens) (Q96GD4 whole entry): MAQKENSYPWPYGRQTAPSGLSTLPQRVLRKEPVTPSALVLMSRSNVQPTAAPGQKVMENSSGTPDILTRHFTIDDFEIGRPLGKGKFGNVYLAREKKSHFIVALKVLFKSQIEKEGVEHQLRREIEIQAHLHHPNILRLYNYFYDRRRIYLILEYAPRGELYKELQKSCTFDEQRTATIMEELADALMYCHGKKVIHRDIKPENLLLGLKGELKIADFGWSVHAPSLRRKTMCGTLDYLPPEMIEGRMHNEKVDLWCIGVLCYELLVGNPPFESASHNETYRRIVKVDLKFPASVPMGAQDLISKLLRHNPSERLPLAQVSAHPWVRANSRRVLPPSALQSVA

[7] = biological target: Proto-oncogene tyrosine-protein kinase Src (Homo sapiens) (UniProt P12931); assay: Inhibition of SRC at 10 uM
Chain of Proto-oncogene tyrosine-protein kinase Src (Homo sapiens) (P12931 2-536 limits assumed): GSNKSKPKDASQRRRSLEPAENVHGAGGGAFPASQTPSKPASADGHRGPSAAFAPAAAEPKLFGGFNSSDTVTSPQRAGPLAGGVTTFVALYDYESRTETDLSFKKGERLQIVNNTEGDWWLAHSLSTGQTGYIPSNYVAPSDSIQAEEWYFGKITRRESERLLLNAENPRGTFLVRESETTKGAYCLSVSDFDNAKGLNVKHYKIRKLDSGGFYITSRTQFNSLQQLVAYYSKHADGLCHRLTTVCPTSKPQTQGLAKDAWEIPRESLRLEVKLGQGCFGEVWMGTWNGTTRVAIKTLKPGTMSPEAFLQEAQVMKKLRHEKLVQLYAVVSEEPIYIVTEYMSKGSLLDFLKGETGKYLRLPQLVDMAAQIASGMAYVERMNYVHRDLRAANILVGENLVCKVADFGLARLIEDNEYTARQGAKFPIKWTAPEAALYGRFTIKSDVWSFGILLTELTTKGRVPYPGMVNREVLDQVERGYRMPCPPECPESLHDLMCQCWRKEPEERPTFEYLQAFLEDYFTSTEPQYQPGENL

[8] = test system: Serine/threonine-protein kinase B-raf (Homo sapiens), P15056 [V600E]; assay: Inhibition of BRAF V600E mutant at 10 uM
[9] = biological target: Vascular endothelial growth factor receptor 2 (Homo sapiens) (UniProt P35968); assay: Inhibition of VEGFR2 at 10 uM
Chain of Vascular endothelial growth factor receptor 2 (Homo sapiens) (P35968 whole entry): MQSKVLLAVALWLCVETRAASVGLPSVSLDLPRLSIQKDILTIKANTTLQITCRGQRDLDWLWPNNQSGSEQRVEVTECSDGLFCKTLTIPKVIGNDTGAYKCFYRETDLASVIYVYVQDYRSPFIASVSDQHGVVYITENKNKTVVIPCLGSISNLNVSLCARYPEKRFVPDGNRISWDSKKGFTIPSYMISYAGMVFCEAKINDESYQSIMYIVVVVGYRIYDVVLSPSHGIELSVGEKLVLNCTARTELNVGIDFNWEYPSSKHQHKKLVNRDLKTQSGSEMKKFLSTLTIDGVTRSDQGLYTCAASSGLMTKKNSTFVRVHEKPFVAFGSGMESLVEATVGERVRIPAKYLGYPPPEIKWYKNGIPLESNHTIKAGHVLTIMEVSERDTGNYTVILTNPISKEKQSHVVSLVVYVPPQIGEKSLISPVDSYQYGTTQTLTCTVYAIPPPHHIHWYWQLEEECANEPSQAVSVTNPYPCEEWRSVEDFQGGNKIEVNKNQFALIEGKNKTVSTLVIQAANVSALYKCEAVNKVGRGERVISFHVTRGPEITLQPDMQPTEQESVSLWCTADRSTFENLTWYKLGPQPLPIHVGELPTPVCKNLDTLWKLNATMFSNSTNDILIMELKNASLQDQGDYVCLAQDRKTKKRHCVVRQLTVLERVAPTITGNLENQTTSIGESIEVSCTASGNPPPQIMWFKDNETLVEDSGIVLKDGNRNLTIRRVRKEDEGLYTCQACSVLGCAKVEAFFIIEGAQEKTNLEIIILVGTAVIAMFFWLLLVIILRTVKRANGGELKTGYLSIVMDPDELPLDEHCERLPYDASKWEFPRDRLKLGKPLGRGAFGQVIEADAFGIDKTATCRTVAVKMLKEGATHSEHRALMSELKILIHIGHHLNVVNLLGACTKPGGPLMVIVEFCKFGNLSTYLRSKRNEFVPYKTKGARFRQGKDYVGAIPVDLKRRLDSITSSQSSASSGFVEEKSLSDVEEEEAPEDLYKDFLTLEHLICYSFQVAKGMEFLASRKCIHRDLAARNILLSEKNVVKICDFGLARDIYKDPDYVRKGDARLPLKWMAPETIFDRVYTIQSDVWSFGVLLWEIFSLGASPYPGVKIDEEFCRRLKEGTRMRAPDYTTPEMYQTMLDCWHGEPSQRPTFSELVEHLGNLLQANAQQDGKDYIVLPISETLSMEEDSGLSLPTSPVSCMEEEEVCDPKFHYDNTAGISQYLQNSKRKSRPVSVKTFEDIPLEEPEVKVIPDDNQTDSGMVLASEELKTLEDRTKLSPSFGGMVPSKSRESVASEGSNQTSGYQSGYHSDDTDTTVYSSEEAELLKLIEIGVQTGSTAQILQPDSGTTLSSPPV

[10] = biological target: Insulin receptor (Homo sapiens) (UniProt P06213); assay: Inhibition of INSR at 10 uM
[11] = biological target: Insulin-like growth factor 1 receptor (Homo sapiens) (UniProt P08069); assay: Inhibition of IGF1R at 10 uM
[12] = biological target: Hepatocyte growth factor receptor (Homo sapiens) (UniProt P08581); assay: Inhibition of MET at 10 uM
[13] = biological target: Focal adhesion kinase 1 (Homo sapiens) (UniProt Q05397); assay: Inhibition of FAK at 10 uM
[14] = biological target: Serine/threonine-protein kinase PLK1 (Homo sapiens) (UniProt P53350); assay: Inhibition of PLK1 at 10 uM
Chain of Serine/threonine-protein kinase PLK1 (Homo sapiens) (P53350 whole entry): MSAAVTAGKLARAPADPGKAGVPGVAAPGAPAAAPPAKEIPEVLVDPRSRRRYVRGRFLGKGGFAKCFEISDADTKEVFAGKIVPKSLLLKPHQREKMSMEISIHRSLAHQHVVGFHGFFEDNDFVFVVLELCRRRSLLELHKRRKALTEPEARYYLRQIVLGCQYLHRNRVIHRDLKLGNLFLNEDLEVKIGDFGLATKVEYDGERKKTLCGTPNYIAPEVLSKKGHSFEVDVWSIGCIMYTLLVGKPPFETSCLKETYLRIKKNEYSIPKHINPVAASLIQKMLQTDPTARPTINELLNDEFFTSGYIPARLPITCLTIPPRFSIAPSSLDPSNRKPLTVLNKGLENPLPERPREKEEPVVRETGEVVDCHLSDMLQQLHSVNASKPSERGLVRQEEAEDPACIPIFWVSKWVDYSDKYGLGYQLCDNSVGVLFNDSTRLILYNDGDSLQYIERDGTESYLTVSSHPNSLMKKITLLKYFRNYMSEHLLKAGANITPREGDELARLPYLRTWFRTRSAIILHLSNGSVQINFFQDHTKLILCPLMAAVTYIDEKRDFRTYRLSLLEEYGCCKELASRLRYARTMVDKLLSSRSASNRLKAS

[15] = biological target: Tyrosine-protein kinase receptor UFO (Homo sapiens) (UniProt P30530); assay: Inhibition of AXL at 10 uM
[16] = biological target: Serine/threonine-protein kinase N1 (Homo sapiens) (UniProt Q16512); assay: Inhibition of PRK1 at 10 uM
[17] = biological target: Casein kinase II subunit alpha (Homo sapiens) (UniProt P68400); assay: Inhibition of CK2alpha1 at 10 uM
Chain of Casein kinase II subunit alpha (Homo sapiens) (P68400 whole entry, looked up): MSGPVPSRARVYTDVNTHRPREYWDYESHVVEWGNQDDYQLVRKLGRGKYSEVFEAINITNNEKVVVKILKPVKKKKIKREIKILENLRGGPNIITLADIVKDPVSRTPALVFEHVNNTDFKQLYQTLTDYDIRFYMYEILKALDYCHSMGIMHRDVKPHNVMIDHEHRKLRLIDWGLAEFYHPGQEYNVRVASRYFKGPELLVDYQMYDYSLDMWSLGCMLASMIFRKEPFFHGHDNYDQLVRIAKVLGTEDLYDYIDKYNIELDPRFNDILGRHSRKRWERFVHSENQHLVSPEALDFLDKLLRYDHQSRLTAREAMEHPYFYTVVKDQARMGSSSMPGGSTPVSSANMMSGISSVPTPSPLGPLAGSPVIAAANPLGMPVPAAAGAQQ

[18] = biological target: T1, Mitogen-activated protein kinase 14; assay: Inhibition of p38alpha by immunosorbent based kinase assay
[19] = biological target: T1, Mitogen-activated protein kinase 14; assay: Inhibition of p38alpha-dependent TNFalpha production in human whole blood at 100 uM
How it was run: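 Freshly drawn human whole blood, used diluted so that serum albumin and other plasma proteins are present; inhibition of TNF-α release from the blood's immune cells measured.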

[20] = biological target: T1, Mitogen-activated protein kinase 14; assay: Inhibition of p38alpha-dependent TNFalpha production in human whole blood

T1 sequence (Q16539 whole entry): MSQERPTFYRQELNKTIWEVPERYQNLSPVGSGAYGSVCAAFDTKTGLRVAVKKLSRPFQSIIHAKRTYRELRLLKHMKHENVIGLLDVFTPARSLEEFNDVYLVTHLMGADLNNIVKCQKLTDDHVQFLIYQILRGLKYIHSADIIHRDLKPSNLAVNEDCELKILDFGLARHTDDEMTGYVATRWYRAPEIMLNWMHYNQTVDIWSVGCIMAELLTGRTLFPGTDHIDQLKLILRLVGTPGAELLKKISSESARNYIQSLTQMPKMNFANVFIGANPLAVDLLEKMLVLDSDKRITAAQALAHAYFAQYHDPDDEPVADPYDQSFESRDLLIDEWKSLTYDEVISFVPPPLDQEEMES
Chain of RAC-alpha serine/threonine-protein kinase (Homo sapiens) (P31749 whole entry): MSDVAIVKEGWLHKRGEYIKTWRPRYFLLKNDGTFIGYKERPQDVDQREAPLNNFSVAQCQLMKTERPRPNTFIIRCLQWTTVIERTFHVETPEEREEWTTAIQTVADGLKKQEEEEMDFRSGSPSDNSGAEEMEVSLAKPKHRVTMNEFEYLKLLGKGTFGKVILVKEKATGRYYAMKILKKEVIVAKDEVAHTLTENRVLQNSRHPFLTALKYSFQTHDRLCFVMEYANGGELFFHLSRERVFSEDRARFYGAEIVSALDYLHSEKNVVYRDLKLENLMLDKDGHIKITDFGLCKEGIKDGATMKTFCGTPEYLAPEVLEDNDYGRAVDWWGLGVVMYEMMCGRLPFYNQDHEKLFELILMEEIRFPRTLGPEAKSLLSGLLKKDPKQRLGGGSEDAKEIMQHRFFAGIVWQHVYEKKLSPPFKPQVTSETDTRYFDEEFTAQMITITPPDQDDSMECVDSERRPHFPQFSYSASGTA

Structure (SMILES)	inhibition [1]	inhibition [2]	inhibition [3]	inhibition [4]	inhibition [5]	inhibition [6]	inhibition [7]	inhibition [8]	inhibition [9]	inhibition [10]	inhibition [11]	inhibition [12]	inhibition [13]	inhibition [14]	inhibition [15]	inhibition [16]	inhibition [17]	pIC50 [18]	inhibition [19]	pIC50 [20]
COc1ccc2c(c1)C(=O)c1ccc(-c3ccccc3)cc1CC2	32%	inactive	inactive	inactive	inactive	inactive	inactive	inactive	inactive	inactive	inactive	inactive	inactive	inactive	inactive	inactive	inactive			
O=C1c2ccc(Nc3ccc(F)cc3F)cc2CCc2cc(OC[C@@H](O)CO)ccc21		inactive	inactive	inactive	inactive	inactive	inactive	inactive	inactive	inactive	inactive	inactive	inactive	inactive	inactive	inactive	inactive	8.30		5.28
COc1ccc2c(c1)C(=O)c1ccc(Nc3ccc(F)c(C)c3)cc1CC2		inactive	inactive	inactive	inactive	inactive	inactive	inactive	inactive	inactive	inactive	inactive	inactive	inactive	inactive	inactive	inactive	7.40		5.72
COc1ccc2ccc3cc(Nc4ccc(F)cc4F)ccc3c(=O)c2c1	21%	inactive	inactive	inactive	inactive	inactive	inactive	inactive	inactive	inactive	inactive	inactive	inactive	inactive	inactive	inactive	inactive			

The remaining lines, values ahead:

inhibition [1]	inhibition [2]	inhibition [3]	inhibition [4]	inhibition [5]	inhibition [6]	inhibition [7]	inhibition [8]	inhibition [9]	inhibition [10]	inhibition [11]	inhibition [12]	inhibition [13]	inhibition [14]	inhibition [15]	inhibition [16]	inhibition [17]	pIC50 [18]	inhibition [19]	pIC50 [20]	Structure (SMILES)
	inactive	inactive	inactive	inactive	inactive	inactive	inactive	inactive	inactive	inactive	inactive	inactive	inactive	inactive	inactive	inactive	6.36	40%		CC1(C)OC[C@H](COc2cccc3c2CCc2cc(Nc4ccc(F)cc4F)ccc2C3=O)O1
	inactive	inactive	inactive	inactive	inactive	inactive	inactive	inactive	inactive	inactive	inactive	inactive	inactive	inactive	inactive	inactive	7.22		5.41	COc1ccc2c(c1)C(=O)c1ccc(Nc3ccc(F)cc3C)cc1CC2
	inactive	inactive	inactive	inactive	inactive	inactive	inactive	inactive	inactive	inactive	inactive	inactive	inactive	inactive	inactive	inactive	7.52		6.72	CC1(C)OC[C@H](COc2ccc3c(c2)C(=O)c2ccc(Nc4ccccc4N)cc2CC3)O1
